Usually EC50 stands for the concentration that produces a half-maximal response.

Data set [1] is described as follows: Cellular uptake in intracellular vesicle of rat L6 cells at 10 uM after 4 hrs by WGA/Hoechst staining-based confocal fluorescent microscopic analysis. As to conditions: l6, 4 h; call rule not given here. Type of data set: ADME, cell-based. Summed up:
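Live L6 myotubes on glass-bottom dishes were given NBD-labelled peptide (10 μM) for 4 h in medium with 1% FBS, then washed. Nuclei were stained with Hoechst and membranes with Alexa Fluor-WGA. Imaging was by confocal microscopy at 37 °C.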

Data set [2] in a line: Induction of self-assembly of the compound in DMSO at 1 uM by fluorescence spectroscopic analysis. Type of data set: physicochemical. Put shortly:
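Self-assembly of NBD-labelled peptide (1 μM) in 1:1 DMSO/MES (25 mM, pH 6.6) was followed as fluorescence decrease over time.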

A short description of data set [3]: Antioxidant activity assessed as inhibition of H2O2-induced ROS production by DCFH assay. Type of data set: functional. Put shortly: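 DCFH oxidation assay: H2O2 (0.5 mM) was incubated with DCFH with or without the test agent, and the DCF formed was read fluorometrically. Free His and Trolox served as controls.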

Consider `O=C1N[C@H](CCCCNc2ccc([N+](=O)[O-])c3nonc23)C(=O)N[C@@H](Cc2c[nH]cn2)C(=O)N[C@H](Cc2c[nH]c3ccccc23)C(=O)N[C@@H](Cc2c[nH]c3ccccc23)C(=O)N[C@H](Cc2c[nH]cn2)C(=O)N[C@@H](Cc2c[nH]cn2)C(=O)N[C@H](Cc2c[nH]cn2)C(=O)N[C@H]1Cc1c[nH]cn1`, for which the Drug uptake result in data set [1] is recorded as “Active”. In data set [2], the outcome was Active. Moreover, the half-maximal effective concentration (EC50) in data set [3] came to 300 nM.

(Values after ChEMBL document CHEMBL2439985, “Multifunctional cyclic D,L-α-peptide architectures stimulate non-insulin dependent glucose uptake in skeletal muscle cells and protect them against oxidative stress” (J Med Chem, 2013).)
